High-throughput results as filed in PubChem.
PAFAH1B3 inh: PAFAH1B3 (human) inhibition; actives 0.28% (n = 340,000); Q15102; inhibition, % at 3.39 µM; AID 492972; recombinant PAFAH1B3, FP-rhodamine probe, fluorescence polarization;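 active = inhibition above the screen-wide average of all tested compounds plus 3 SD, cut at about 25% in these data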
Target sequence (Q15102 whole entry, looked up): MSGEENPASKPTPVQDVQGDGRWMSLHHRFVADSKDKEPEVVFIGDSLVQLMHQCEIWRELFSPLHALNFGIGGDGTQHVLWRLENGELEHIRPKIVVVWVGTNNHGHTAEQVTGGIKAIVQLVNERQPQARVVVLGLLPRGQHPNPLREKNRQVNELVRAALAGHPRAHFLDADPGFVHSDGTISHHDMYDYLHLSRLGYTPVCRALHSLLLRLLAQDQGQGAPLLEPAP
PAFAH1B2 inh: inhibitors of human PAFAH1B2; P68402; recombinant PAFAH1B2, FP-rhodamine activity probe, fluorescence polarization; inhibition, % at 3.39 µM; actives 1.2% (n = 340,000); AID 492953;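 active = inhibition above the mean of all tested compounds plus 3 SD, cut at about 24% in these data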
mABHD4 FP: inhibits mouse alpha/beta hydrolase domain 4; purified mABHD4, FP-Rh probe fluorescence polarization; Q8VD66; actives 0.54% (n = 370,000); inhibition, % at 8.92 µM;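 active = inhibition exceeding the mean over every tested compound plus 3 SD, cut at about 30% in these data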
Target sequence (Q8VD66 whole entry, looked up, the tested form may be a part): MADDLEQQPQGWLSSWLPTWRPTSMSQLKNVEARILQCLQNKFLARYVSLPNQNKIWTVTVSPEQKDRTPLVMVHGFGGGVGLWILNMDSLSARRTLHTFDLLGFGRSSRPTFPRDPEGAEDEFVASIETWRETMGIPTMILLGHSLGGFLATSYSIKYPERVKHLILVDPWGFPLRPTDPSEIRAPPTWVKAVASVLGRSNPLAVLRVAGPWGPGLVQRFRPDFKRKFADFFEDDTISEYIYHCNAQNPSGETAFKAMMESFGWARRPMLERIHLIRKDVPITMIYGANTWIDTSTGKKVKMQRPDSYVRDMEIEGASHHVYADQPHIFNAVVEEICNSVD
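Assay system: Wild-type mouse ABHD4 protein | Medium: HEPES pH 7.0 buffer, 150 mM NaCl, 0.01% Pluronic F-127 | Incubation: Enzyme–compound pre-incubation 45 min, then probe 60 min, both 25 °C | Technique: Fluorescence polarization with parallel and perpendicular emission, 525/598 nm | Evaluation: % inhibition of FP-Rh probe binding versus controls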
pPAFAH FP inh: pPAFAH (human) enzyme inhibition; Q13093; recombinant pPAFAH, FP-rhodamine probe fluorescence polarization; inhibition, % at 3.39 µM; actives 1.5% (n = 330,000); AID 463082;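 active = inhibition above the mean inhibition across the screen plus 3 SD, cut at about 25% in these data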;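 note: inhibitors block binding of the rhodamine activity-based probe so polarization drops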
HTRA1 inh: inhibitors of human serine peptidase HTRA1; AID 504803; actives 0.5% (n = 340,000); Q92743; recombinant HTRA1, FP-rhodamine activity-based probe, fluorescence polarization; inhibition, % at 5.96 µM; in the data active = inhibition above about 36%
PAFAH2 inh: PAFAH2 (human) inhibition. Q99487. recombinant PAFAH2, FP-rhodamine activity probe, fluorescence polarization. inhibition, % at 3.39 µM. actives 0.99% (n = 340,000);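 active = inhibition above the mean over all tested compounds plus 3 SD, cut at about 30% in these data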;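 note: inhibitors block probe labeling of enzyme so polarization drops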
PAFAH2 FP conf: confirmation of human PAFAH2 inhibitors; shares compounds with PAFAH2 inh; recombinant PAFAH2, FP-rhodamine activity probe, fluorescence polarization; inhibition, % at 3.39 µM; actives 65% (n = 2,300); AID 493030;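 active = mean inhibition over three repeats above a set limit taken from the earlier primary screen, cut at about 30% in these data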;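 note: inhibitor blocks binding of rhodamine activity probe so polarization falls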
Numbers stand for hits. In the library only some 2.8% were active in any assay of this set; here they are far more common.

Screening NC(=O)Nc1ccc(C(=O)OCC(=O)Nc2sccc2C(N)=O)cc1 returned PAFAH1B3 inh inactive, PAFAH1B2 inh inactive, mABHD4 FP inactive, HTRA1 inh inactive and PAFAH2 inh inactive.
`Cc1ccc(NC(=O)COC(=O)CC2CC3CCC2C3)cc1S(=O)(=O)N1CCOCC1` (stereo unspecified) gave PAFAH1B3 inh inactive, PAFAH1B2 inh inactive, mABHD4 FP inactive, pPAFAH FP inh inactive, HTRA1 inh inactive, PAFAH2 inh 69.5 and PAFAH2 FP conf 65.0.
For O=C(COC(=O)c1c(F)cccc1Cl)NCC1CCCCC1 the results were PAFAH1B3 inh inactive, PAFAH1B2 inh inactive, mABHD4 FP inactive, pPAFAH FP inh inactive, HTRA1 inh inactive, PAFAH2 inh 60 and PAFAH2 FP conf 43.
Screening CC(C)(C)c1ccc(OC(=O)N2CCOCC2)cc1 returned PAFAH1B3 inh inactive, PAFAH1B2 inh inactive, mABHD4 FP inactive, pPAFAH FP inh inactive, HTRA1 inh inactive, PAFAH2 inh 30 and PAFAH2 FP conf 38.
CCN(CC)S(=O)(=O)c1cccc(NC(=O)COC(=O)c2cccs2)c1 was read as PAFAH1B3 inh inactive, PAFAH1B2 inh inactive, mABHD4 FP inactive, pPAFAH FP inh inactive, HTRA1 inh inactive, PAFAH2 inh 61 and PAFAH2 FP conf 46.
COc1ccc(C(=O)OCC(=O)NCC2CCCCC2)c(OC)c1 was read as PAFAH1B3 inh inactive, PAFAH1B2 inh inactive, mABHD4 FP inactive, HTRA1 inh inactive, PAFAH2 inh 66 and PAFAH2 FP conf 57.
`CCOC(=O)c1c(NC(=O)/C=C\C(=O)O)sc(C)c1-c1ccccc1` gave PAFAH1B3 inh inactive, PAFAH1B2 inh inactive, mABHD4 FP inactive, pPAFAH FP inh inactive, HTRA1 inh inactive and PAFAH2 inh inactive.
`CCOc1ncccc1C(=O)OCC(=O)Nc1cccc(C(C)=O)c1` gave PAFAH1B3 inh inactive, PAFAH1B2 inh inactive, mABHD4 FP inactive, pPAFAH FP inh inactive, HTRA1 inh inactive, PAFAH2 inh 62 and PAFAH2 FP conf 55.
O=C1CCC/C=C\C[C@@H](CC(=O)N(CCO)Cc2ccccc2)C(=O)N[C@H](c2ccccc2)CO1 was read as PAFAH1B3 inh inactive, PAFAH1B2 inh inactive, mABHD4 FP inactive, pPAFAH FP inh inactive, HTRA1 inh inactive, PAFAH2 inh 66 and PAFAH2 FP conf 56.
For COc1ccc(C(=O)NCC(=O)OCC(=O)Nc2ccc(C)c(S(=O)(=O)N(C)C)c2)cc1OC the results were PAFAH1B3 inh inactive, PAFAH1B2 inh inactive, mABHD4 FP inactive, pPAFAH FP inh inactive, HTRA1 inh inactive, PAFAH2 inh 41 and PAFAH2 FP conf inactive.
`COC(=O)[C@]12C[C@H](CC(=O)NCCC(C)C)C(=O)N(CCc3ccc(OC)c(OC)c3)C1=C[C@H](COCc1ccccc1)O[C@@H]2C` gave mABHD4 FP inactive.
For CCc1ccc(N2C(=O)C[C@@](C#N)(C(=O)OC)[C@H]2c2ccccc2)cc1 the results were mABHD4 FP inactive.
For CC(C)NC(=O)NC1CCN(CC(=O)Nc2ccc3c(c2)OCCO3)CC1 the results were mABHD4 FP inactive.
For COc1ccc(C(=O)OCC(=O)NC(C)CCc2ccccc2)cc1OC (stereo unspecified) the results were PAFAH1B3 inh inactive, PAFAH1B2 inh inactive, mABHD4 FP inactive, pPAFAH FP inh inactive, HTRA1 inh inactive, PAFAH2 inh 74 and PAFAH2 FP conf 71.
Screening CCOC(=O)c1sc(=S)n(-c2ccccc2)c1N(C(C)=O)C(C)=O returned PAFAH1B3 inh inactive, PAFAH1B2 inh inactive, mABHD4 FP inactive, pPAFAH FP inh inactive, HTRA1 inh inactive, PAFAH2 inh 35 and PAFAH2 FP conf inactive.
Screening O=C(CS(=O)(=O)Cc1ccccc1)Nc1ccc(Cl)cn1 returned PAFAH1B3 inh inactive, PAFAH1B2 inh inactive, mABHD4 FP inactive, pPAFAH FP inh inactive, HTRA1 inh inactive, PAFAH2 inh 61.1 and PAFAH2 FP conf 40.0.
Cc1nc2ccc(C(=O)OCc3nnc(-c4ccccc4)o3)cc2nc1C was read as PAFAH1B3 inh inactive, PAFAH1B2 inh inactive, mABHD4 FP inactive, HTRA1 inh inactive, PAFAH2 inh 34.8 and PAFAH2 FP conf inactive.
CC(C)CNC(=O)COC(=O)c1n[nH]c2ccccc12 was read as PAFAH1B3 inh inactive, PAFAH1B2 inh inactive, mABHD4 FP inactive, pPAFAH FP inh inactive, HTRA1 inh inactive, PAFAH2 inh 56 and PAFAH2 FP conf 39.
For COc1ccccc1NC(=O)CC1Nc2ccccc2NC1=O (stereo unspecified) the results were PAFAH1B3 inh inactive, PAFAH1B2 inh inactive, mABHD4 FP inactive, pPAFAH FP inh inactive, HTRA1 inh inactive, PAFAH2 inh 86.3 and PAFAH2 FP conf inactive.
COc1ccc(NC(=O)COC(=O)c2ccc3c(c2)OCCO3)cc1OC was read as PAFAH1B3 inh inactive, PAFAH1B2 inh inactive, mABHD4 FP inactive, pPAFAH FP inh inactive, HTRA1 inh inactive and PAFAH2 inh inactive.
`Cc1ccc(-c2cc(C(=O)NN=C/C=C/c3ccco3)[nH]n2)cc1C` gave mABHD4 FP inactive.
Screening COc1ccc(C)cc1Nc1ccc(C(=O)O)cc1[N+](=O)[O-] returned PAFAH1B3 inh inactive, PAFAH1B2 inh inactive, mABHD4 FP inactive, pPAFAH FP inh inactive, HTRA1 inh inactive and PAFAH2 inh inactive.
For O=C(OCc1nnc(-c2ccccc2)o1)c1cccc(S(=O)(=O)N2CCOCC2)c1 the results were PAFAH1B3 inh inactive, PAFAH1B2 inh inactive, mABHD4 FP inactive, pPAFAH FP inh inactive, HTRA1 inh inactive, PAFAH2 inh 57.2 and PAFAH2 FP conf 40.5.
CCOC(=O)[C@]12CCCC3=C1N(CCC3)C(=O)[C@@H](CC(=O)NCCc1ccccc1OC)C2 was read as mABHD4 FP inactive.
COc1ccc(/C=C/C(=O)OCC(=O)Nc2ncc(Cl)cc2Cl)cc1 was read as PAFAH1B3 inh inactive, PAFAH1B2 inh inactive, mABHD4 FP inactive, pPAFAH FP inh inactive, HTRA1 inh inactive, PAFAH2 inh 37 and PAFAH2 FP conf 43.
Screening O=C(COC(=O)c1cccnc1Cl)Nc1ccc2c(c1)OCCO2 returned PAFAH1B3 inh inactive, PAFAH1B2 inh inactive, mABHD4 FP inactive, pPAFAH FP inh inactive, HTRA1 inh inactive, PAFAH2 inh 36 and PAFAH2 FP conf 30.
Screening CCn1c(COc2ccc(C)cc2)nnc1SCC(=O)Nc1ccc(C(=O)OC)cc1 returned mABHD4 FP inactive.
`Cc1cc(C)c(S(=O)(=O)NCc2cccnc2)cc1C` gave PAFAH1B3 inh inactive, PAFAH1B2 inh inactive, mABHD4 FP inactive, pPAFAH FP inh inactive, HTRA1 inh inactive and PAFAH2 inh inactive.
